In data set [1] the test system is Acinetobacter baumannii. Kind of data set: Antibacterial activity against Acinetobacter baumannii ATCC 17978 after 16 to 18 hrs by microbroth dilution method. In kind it is functional. An outline of the steps:
(§1)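 Broth microdilution in Mueller–Hinton broth following CLSI recommendations. Strains came from ATCC or CCUG collections or the authors' clinical isolates. Compounds were dissolved in DMSO as a 100 mg/ml stock and then diluted in culture medium. Inoculum was 5 × 10⁴ CFU/well. MIC was read after 16–18 h incubation at 35–37 °C.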
On the technique in general: In broth dilution the organism is exposed to a series of concentrations in liquid medium.

Another data set relates to Aeromonas hydrophila. Kind of data set: Antibacterial activity against Aeromonas hydrophila ATCC 7966 after 16 to 18 hrs by microbroth dilution method. In kind it is functional. An outline of the steps:
as §1

Data set [2] has as its system Elizabethkingia meningoseptica. Kind of data set: Antibacterial activity against Elizabethkingia meningoseptica CCUG 4310 after 16 to 18 hrs by microbroth dilution method. Type of data set: functional. An outline of the steps: as §1
The subject of the next data set is Escherichia coli. Kind of data set: Antibacterial activity against Escherichia coli CCUGT after 16 to 18 hrs by microbroth dilution method. Type of data set: functional. An outline of the steps:
as §1

The test system of data set [3] is Klebsiella pneumoniae. Kind of data set: Antibacterial activity against Klebsiella pneumoniae ATCC 13833 after 16 to 18 hrs by microbroth dilution method. Type of data set: functional. An outline of the steps:
as §1

For data set [4], the system named is Pseudomonas aeruginosa. Kind of data set: Antibacterial activity against Pseudomonas aeruginosa ATCC 27853 after 16 to 18 hrs by microbroth dilution method. Type of data set: functional. An outline of the steps: as §1
In the next data set the test system is Bacillus subtilis. Kind of data set: Antibacterial activity against Bacillus subtilis ATCC 6633 after 16 to 18 hrs by microbroth dilution method. Type of data set: functional. The essentials:
as §1

In another data set the test system is Enterococcus faecalis. Kind of data set: Antibacterial activity against Enterococcus faecalis ATCC 19433 after 16 to 18 hrs by microbroth dilution method. Type of data set: functional. An outline of the steps: as §1
For data set [5], the system named is Staphylococcus epidermidis. Kind of data set: Antibacterial activity against Staphylococcus epidermidis ATCC 14990 after 16 to 18 hrs by microbroth dilution method. In kind it is functional. The essentials:
as §1

In the next data set the test system is Streptococcus pyogenes. Kind of data set: Antibacterial activity against Streptococcus pyogenes ATCC 12344 after 16 to 18 hrs by microbroth dilution method. In kind it is functional. An outline of the steps:
as §1

The subject of data set [6] is Acinetobacter baumannii. Kind of data set: Antibacterial activity against penicillin/expanded-spectrum cephalosporin/carbapenem/aztreonam/aminoglycoside/fluoroquinolone/fosfomycin/trimethoprim/sulfamethoxazole-resistant Acinetobacter baumannii AC-54/97 after 16 to 18 hrs by microbroth dilution method. Type of data set: functional. The essentials: (§2)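 Broth microdilution MIC per CLSI in Mueller–Hinton broth. Inoculum 5 × 10⁴ CFU/well. Compounds dissolved in DMSO at 100 mg/ml, then diluted in culture medium. Plates incubated 16–18 h at 35–37 °C before reading the MIC. Strains were taken from ATCC or CCUG collections or from the authors' clinical isolate collection.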

Data set [7] concerns Achromobacter xylosoxidans. Kind of data set: Antibacterial activity against penicillin/expanded-spectrum cephalosporin/carbapenem/aminoglycoside-resistant Achromobacter xylosoxidans AX 22 after 16 to 18 hrs by microbroth dilution method. In kind it is functional. The essentials: as §2
The next data set concerns Alcaligenes faecalis. Kind of data set: Antibacterial activity against expanded-spectrum cephalosporin/carbapenem/monobactam-resistant Alcaligenes faecalis 424/98 after 16 to 18 hrs by microbroth dilution method. In kind it is functional. An outline of the steps: as §2
For the next data set, the system named is Enterobacter cloacae. Kind of data set: Antibacterial activity against penicillin/CEPH/carbapenem/aminoglycoside/fluoroquinolone-resistant Enterobacter cloacae VA-417/02 after 16 to 18 hrs by microbroth dilution method. In kind it is functional. An outline of the steps:
as §2

Data set [8] deals with Klebsiella pneumoniae. Kind of data set: Antibacterial activity against penicillin/expanded-spectrum cephalosporin/carbapenem/aminoglycoside/fluoroquinolone/trimethoprim/sulfamethoxazole-resistant Klebsiella pneumoniae 7023 after 16 to 18 hrs by microbroth dilution method. Type of data set: functional. The essentials: as §2
Data set [9] has as its system Pseudomonas aeruginosa. Kind of data set: Antibacterial activity against penicillin/expanded-spectrum cephalosporin/carbapenem/aminoglycoside-resistant Pseudomonas aeruginosa 101/1477 after 16 to 18 hrs by microbroth dilution method. In kind it is functional. An outline of the steps: as §2
In data set [10] the test system is Pseudomonas aeruginosa. Kind of data set: Antibacterial activity against penicillin/expanded-spectrum cephalosporin/carbapenem/monobactam/aminoglycoside/fluoroquinolone-resistant Pseudomonas aeruginosa VR-143/97 after 16 to 18 hrs by microbroth dilution method. Type of data set: functional. An outline of the steps:
as §2

The subject of data set [11] is Stenotrophomonas maltophilia. Kind of data set: Antibacterial activity against penicillin/expanded-spectrum cephalosporin/carbapenem/monobactam/aminoglycoside/trimethoprim/sulfamethoxazole/fosfomycin-resistant Stenotrophomonas maltophilia 634/08 after 16 to 18 hrs by microbroth dilution method. Type of data set: functional. The essentials: as §2
The nature of data set [12]: Apparent permeability of the compound at pH 7.4 after 5 hrs by PAMPA. Type of data set: physicochemical. The essentials:
(§3)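 Parallel artificial membrane permeability assay run at physiological pH 7.4 and at alkaline pH 10.0, the duodenal-like condition, as a gastrointestinal permeability model. Apparent permeability (P_app) is reported in nm/s, together with the percentage of compound retained in the membrane.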

The nature of data set [13]: Apparent permeability of the compound at pH 10.0 after 5 hrs by PAMPA. Type of data set: physicochemical. The essentials: as §3
(In PAMPA a lipid-coated filter parts donor from acceptor wells.)

Data set [14] in a line: Apparent permeability of the compound assessed as membrane retention at pH 7.4 after 5 hrs by PAMPA. In kind it is physicochemical. The following applies: pH 7.4, 5 h. The essentials: as §3
Data set [15] in a line: Apparent permeability of the compound assessed as membrane retention at pH 10.0 after 5 hrs by PAMPA. In kind it is physicochemical. Particulars: pH 10, 5 h. The essentials:
as §3

In the case of `C=C(C)CNC(=N)NCCCCCCCCN1CCCCCCCCNC(=N)NC1=O.O=C(O)C(F)(F)F.O=C(O)C(F)(F)F`, the MIC (usually the least concentration at which growth counts as inhibited) worked out at 8 µg/mL against Acinetobacter baumannii [1]; 4 µg/mL against Aeromonas hydrophila; 32 µg/mL in data set [2]; 0.5 µg/mL against Escherichia coli; 1 µg/mL against Klebsiella pneumoniae [3]; 8 µg/mL against Pseudomonas aeruginosa [4]. The MIC came out at 0.5 µg/mL with Bacillus subtilis; 1 µg/mL against Enterococcus faecalis; 0.5 µg/mL in data set [5]; 0.5 µg/mL against Streptococcus pyogenes; 4 µg/mL against Acinetobacter baumannii [6]; 8 µg/mL in [7]. For the same compound, the MIC in the data set on Alcaligenes faecalis was 4 µg/mL; in the data set with Enterobacter cloacae, 1 µg/mL; in the data set with Klebsiella pneumoniae [8] it was 1 µg/mL; in the data set on Pseudomonas aeruginosa [9], 8 µg/mL; in the data set with Pseudomonas aeruginosa [10], 8 µg/mL; in [11] it was 4 µg/mL.

With `O=C(N[C@H](CO)[C@H](O)c1ccc([N+](=O)[O-])cc1)C(Cl)Cl` [CHLORAMPHENICOL], the figures for the Papp at 5 h in data set [12] and in data set [13] were 0.03 ×10⁻⁶ cm/s and 0.057 ×10⁻⁶ cm/s, respectively. In addition, the Papp in data set [14] and in [15] was 0% each time.

`C/C=C/CNC(=N)NCCCCCCN1CCCCCCCCNC(=N)NC1=O.O=C(O)C(F)(F)F.O=C(O)C(F)(F)F`: the MIC with Acinetobacter baumannii [1] was 256 µg/mL; against Aeromonas hydrophila, > 256 µg/mL; in data set [2], 256 µg/mL; in the data set with Escherichia coli, 256 µg/mL; against Klebsiella pneumoniae [3] it was > 256 µg/mL; in the data set on Pseudomonas aeruginosa [4], > 256 µg/mL. The MIC with Bacillus subtilis is 16 µg/mL; against Enterococcus faecalis, 32 µg/mL; in data set [5], 16 µg/mL; with Streptococcus pyogenes, 32 µg/mL.

For the compound `N=C(NCCCCCCCCN1CCCCCCCCNC(=N)NC1=O)NCC1CCC1.O=C(O)C(F)(F)F.O=C(O)C(F)(F)F`, the MIC with Acinetobacter baumannii [1] was 32 µg/mL; against Aeromonas hydrophila it was 64 µg/mL; in [2] it was 256 µg/mL; against Escherichia coli, 64 µg/mL; against Klebsiella pneumoniae [3], 32 µg/mL; in the data set on Pseudomonas aeruginosa [4] it was > 256 µg/mL. The MIC turned out to be 4 µg/mL in the data set with Bacillus subtilis, 8 µg/mL against Enterococcus faecalis, 4 µg/mL in [5] and 2 µg/mL against Streptococcus pyogenes.

Turning to `CC(C)=CCNC(=N)NCCCCCCN1CCCCCCCCNC(=N)NC1=O.O=C(O)C(F)(F)F.O=C(O)C(F)(F)F`, the MIC was 256 µg/mL with Acinetobacter baumannii [1]; > 256 µg/mL in the data set with Aeromonas hydrophila; > 256 µg/mL in data set [2]; 256 µg/mL in the data set on Escherichia coli; > 256 µg/mL against Klebsiella pneumoniae [3]; > 256 µg/mL against Pseudomonas aeruginosa [4]. Moreover, the MIC with Bacillus subtilis was determined as 64 µg/mL; in the data set with Enterococcus faecalis, 16 µg/mL; in [5], 16 µg/mL; against Streptococcus pyogenes it was 8 µg/mL.

As to `C#CCNC(=N)NCCCCCCN1CCCCCCCCNC(=N)NC1=O.O=C(O)C(F)(F)F.O=C(O)C(F)(F)F`, the MIC (in the data set with Acinetobacter baumannii [1]; in the data set on Aeromonas hydrophila; in data set [2]; with Escherichia coli; with Klebsiella pneumoniae [3]; against Pseudomonas aeruginosa [4]) was > 256 µg/mL each time. The MIC in the data set on Bacillus subtilis was 64 µg/mL; against Enterococcus faecalis, 128 µg/mL; in data set [5], 32 µg/mL; in the data set with Streptococcus pyogenes, 16 µg/mL.

In the case of `C=C(C)CNC(=N)NCCCCCCCCNCCCCCCCCNC(=N)N.O=C(O)C(F)(F)F.O=C(O)C(F)(F)F.O=C(O)C(F)(F)F`, the MIC was > 256 µg/mL against Acinetobacter baumannii [1]; > 256 µg/mL with Aeromonas hydrophila; > 256 µg/mL in data set [2]; 128 µg/mL against Escherichia coli; 256 µg/mL with Klebsiella pneumoniae [3]; > 256 µg/mL in the data set with Pseudomonas aeruginosa [4]. Also, the MIC against Bacillus subtilis is 64 µg/mL; in the data set on Enterococcus faecalis, 256 µg/mL; in [5], 64 µg/mL; against Streptococcus pyogenes it was 16 µg/mL.

Take `CO[C@H]1/C=C/O[C@@]2(C)Oc3c(C)c(O)c4c(O)c(c5c(nc6cc(C)ccn65)c4c3C2=O)NC(=O)/C(C)=C\C=C\[C@H](C)[C@H](O)[C@@H](C)[C@@H](O)[C@@H](C)[C@H](OC(C)=O)[C@@H]1C` [RIFAXIMIN]: the results for the Papp at 5 h in data set [12] and in data set [13] were 0.006 ×10⁻⁶ cm/s and 0.012 ×10⁻⁶ cm/s, respectively. Moreover, the Papp in data set [14] and in [15] was 0% throughout.

For the compound `CN(CCCCCCCCNCCCCCCCCNC(=N)N)C(=N)NCC1CC1.O=C(O)C(F)(F)F.O=C(O)C(F)(F)F.O=C(O)C(F)(F)F`, the MIC in the data set with Acinetobacter baumannii [1] is 256 µg/mL; in the data set on Aeromonas hydrophila it was > 256 µg/mL; in data set [2] it was 32 µg/mL; in the data set with Escherichia coli, > 256 µg/mL; in the data set on Klebsiella pneumoniae [3] it was 8 µg/mL; against Pseudomonas aeruginosa [4], 8 µg/mL. Besides, the MIC was determined as 256 µg/mL with Bacillus subtilis, 4 µg/mL against Enterococcus faecalis, 8 µg/mL in [5] and 8 µg/mL in the data set on Streptococcus pyogenes.

In the case of `N=C(N)NCCCCCCNCCCCCCNC(=N)NCC1CC1.O=C(O)C(F)(F)F.O=C(O)C(F)(F)F.O=C(O)C(F)(F)F`, the MIC in the data set on Acinetobacter baumannii [1] was > 256 µg/mL; in the data set on Aeromonas hydrophila it was > 256 µg/mL; in data set [2], > 256 µg/mL; against Escherichia coli, > 256 µg/mL; against Klebsiella pneumoniae [3], 256 µg/mL; with Pseudomonas aeruginosa [4], > 256 µg/mL. In addition, the MIC in the data set on Bacillus subtilis is > 256 µg/mL; against Enterococcus faecalis it was 16 µg/mL; in data set [5], 256 µg/mL; in the data set with Streptococcus pyogenes, 32 µg/mL.

For the compound `N=C(NCCCCCCCCNCCCCCCCCNC(=N)NCC1CC1)NCC1CC1.O=C(O)C(F)(F)F.O=C(O)C(F)(F)F.O=C(O)C(F)(F)F`, the minimal inhibitory concentration (MIC) (with Acinetobacter baumannii [1]; in the data set on Aeromonas hydrophila; in data set [2]; in the data set with Escherichia coli; with Klebsiella pneumoniae [3]; against Pseudomonas aeruginosa [4]) was > 256 µg/mL throughout. Further, the MIC (in the data set with Bacillus subtilis; against Enterococcus faecalis; in data set [5]; against Streptococcus pyogenes) was > 256 µg/mL throughout.

For the compound `C#CCNC(=N)N(C)CCCCCCCCNCCCCCCCCNC(=N)N.O=C(O)C(F)(F)F.O=C(O)C(F)(F)F.O=C(O)C(F)(F)F`, the MIC against Acinetobacter baumannii [1] is 256 µg/mL; against Aeromonas hydrophila it was > 256 µg/mL; in [2], 64 µg/mL; with Escherichia coli, > 256 µg/mL; in the data set on Klebsiella pneumoniae [3], 16 µg/mL; with Pseudomonas aeruginosa [4], 32 µg/mL. Further, the MIC in the data set on Bacillus subtilis was determined as 256 µg/mL; with Enterococcus faecalis it was 8 µg/mL; in data set [5] it was 16 µg/mL; in the data set on Streptococcus pyogenes it was 16 µg/mL.

The values are drawn from ChEMBL document CHEMBL3352312, “Synthesis of linear and cyclic guazatine derivatives endowed with antibacterial activity” (Bioorg Med Chem Lett, 2014).
